What was measured:
[1] = test system: A2780; experiment: Growth inhibition of human A2780 cells after 96 hrs by MTT assay; type: functional, cell-based; details: A2780, 96 h
Method in brief: (§1)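 Cancer cell lines exposed continuously to each sample for 96 h; growth read by MTT assay. IC50, the concentration inhibiting cell growth by 50%, taken as the mean of three replicates. Taxol and NK109 served as positive controls.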

[2] = test system: BGC-823; experiment: Growth inhibition of human BGC823 cells after 96 hrs by MTT assay; type: functional, cell-based; details: BGC-823, 96 h; method in brief: as §1
[3] = test system: HCT-116; experiment: Growth inhibition of human HCT116 cells after 96 hrs by MTT assay; type: functional, cell-based; details: HCT-116, 96 h; method in brief: as §1
[4] = test system: NCI-H1650; experiment: Growth inhibition of human NCI-H1650 cells after 96 hrs by MTT assay; type: functional, cell-based; details: NCI-H1650, 96 h; method in brief: as §1
[5] = test system: HepG2; experiment: Growth inhibition of human HepG2 cells after 96 hrs by MTT assay; type: functional, cell-based; details: HepG2, 96 h
[6] = Cytotoxicity against rat IEC-6 cells assessed as survival rate at 10 uM after 48 hrs by MTT assay relative to control; type: cell-based; details: read-out: Survival
Method in brief: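 MTT read-out of viability in normal IEC-6 intestinal cells co-incubated with compound at 10 μM; readings at 0, 24 and 48 h of coculture (n = 5); survival expressed against a blank control group.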

| Compound | IC50 [1] [µM] | IC50 [2] [µM] | IC50 [3] [µM] | IC50 [4] [µM] | IC50 [5] [µM] | viability at 48 h, 10 µM [6] [%] |
| --- | --- | --- | --- | --- | --- | --- |
| COc1ccc2c(c[n+](C)c3c4cc5c(cc4ccc23)OCO5)c1O | 0.9 | 1.84 | 3.94 | 1.75 | 1.19 |  |
| Nc1ncnc2c1ncn2[C@H]1CCC(=O)c2c(O)ccc(O)c21 | > 10 | > 10 | > 10 | > 10 | > 10 |  |
| O=Cc1ccc2n1CCc1c([nH]c3ccccc13)C2 | 0.96 | 2.28 | 2.87 | 2.86 | 1.87 | 79.6 |
| O=C1CC[C@H]2c3c([nH]c4ccccc34)CCN12 | > 10 | > 10 | > 10 | > 10 | > 10 |  |
| Nc1ncnc2c1ncn2[C@@H]1CCC(=O)c2c(O)ccc(O)c21 | > 10 | > 10 | > 10 | > 10 | > 10 |  |
| NC(=O)[C@@H]1CCC(=O)c2cccc(O)c2N1 | > 10 | > 10 | > 10 | > 10 | > 10 |  |
| O=C1CC[C@@H](c2c[nH]c3ccccc23)c2c(O)ccc(O)c21 | > 10 | > 10 | > 10 | > 10 | > 10 |  |
| O=C1CC[C@H](c2c[nH]c3ccccc23)c2c(O)ccc(O)c21 | > 10 | > 10 | > 10 | > 10 | > 10 |  |
| CCOCc1ccc(C=O)n1CCc1ccc(O)cc1 | > 10 | > 10 | > 10 | > 10 | > 10 |  |
| Nc1ncnc2c1ncn2[C@@H]1CCC(=O)c2cccc(O)c21 | > 10 | > 10 | > 10 | > 10 | > 10 |  |
| Nc1ncnc2c1ncn2[C@H]1CCC(=O)c2cccc(O)c21 | > 10 | > 10 | > 10 | > 10 | > 10 |  |
| O=C1CC[C@@H]2c3c([nH]c4ccccc34)CCN12 | > 10 | > 10 | > 10 | > 10 | > 10 |  |
| NC(=O)[C@H]1CCC(=O)c2cccc(O)c2N1 | > 10 | > 10 | > 10 | > 10 | > 10 |  |
| Nc1ncnc2c1ncn2C1CCC(=O)c2cccc(O)c21 (racemic) | > 10 | > 10 | > 10 | > 10 | > 10 |  |
| Nc1ncnc2c1ncn2C1CCC(=O)c2c(O)ccc(O)c21 (racemic) | > 10 | > 10 | > 10 | > 10 | > 10 |  |
| O=C1CCC2c3c([nH]c4ccccc34)CCN12 (racemic) | > 10 | > 10 | > 10 | > 10 | > 10 |  |
| NC(=O)C1CCC(=O)c2cccc(O)c2N1 (racemic) | > 10 | > 10 | > 10 | > 10 | > 10 |  |
| O=C1CCC(c2c[nH]c3ccccc23)c2c(O)ccc(O)c21 (racemic) | > 10 | > 10 | > 10 | > 10 | > 10 |  |
| CC(=O)O[C@H]1C(=O)[C@@]2(C)[C@H]([C@H](OC(=O)c3ccccc3)[C@]3(O)C[C@H](OC(=O)[C@H](O)[C@@H](NC(=O)c4ccccc4)c4ccccc4)C(C)=C1C3(C)C)[C@]1(OC(C)=O)CO[C@@H]1C[C@@H]2O [PACLITAXEL] | 0.0204 | 0.0006 | 0.0002 | > 1 |  |  |

Reference: ChEMBL document CHEMBL4190281, “Azacyclo-indoles and Phenolics from the Flowers of Juglans regia” (J Nat Prod, 2017)
